In the library only some 1.4% were active in any assay of this set; here they are far more common.
MT1-MMP act inh – inhibitors of human MT1-MMP activation. P50281. actives 0.061% (n = 360,000). GFP/RFP ratio change, % at 20 µM. HT1080 RFP-PRO-GFP cells, GFP/RFP ratio fluorescence, overnight; percent of plate control window, DMSO zero. AID 651647;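 active = GFP/RFP ratio change of at least 30% with cell ATP level not reduced by more than half and red fluorescence within 50% of control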
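Assay system: RFP-PRO-GFP reporter HT1080 cells; read-out basis: GFP/RFP fluorescence ratio; benchmarks: DMSO wells and RFP-L50D-GFP cells; doses: 20 µM single dose, 1% DMSO; schedule: overnight cell settling, then overnight compound exposure, 37 °C, 5% CO2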
NRP1-CendR mod – alters CendR peptide binding to human NRP-1 | O14786 | FAM-RPARPAR peptide binding to NRP-1, fluorescence polarization | inhibition, % at 25 µM | actives 0.85% (n = 360,000) | AID 602438;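 active = inhibition or corrected inhibition above about 18%, plus a signal ratio from 0.5 to 1.5, limit read from the data, passing the limit was not always enough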
SKN-1 inh – blocks SKN-1 activity in C. elegans; actives 0.49% (n = 360,000); inhibition, % at 21.8 µM; C. elegans VP596 Pgst-4::GFP/RFP ratio, acrylamide-induced, 24 h;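 active = interference check ratio from 0.5 to 1.5 plus GFP to RFP signal ratio inhibition reaching or exceeding a fixed threshold, cut at about 30% in these data, passing the limit was not always enough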
hiPSC survival – increases survival of single human iPS cells; hiPSC single-cell survival, ATPlite luminescence; 100% = ROCK inhibitor wells, 0% = DMSO; survival enhancement, % at 20 µM; actives 0.044% (n = 360,000); in the data active = survival enhancement above about 18%;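 also: cells exposed to compounds for 16 hours before the ATP read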
MT1-MMP conf – MT1-MMP (human) activation inhibition, single-concentration validation; actives 10% (n = 200); AID 652235; inhibition, % at 20 µM; shares compounds with MT1-MMP act inh; HT1080 RFP-PRO-GFP cells, GFP and RFP fluorescence ratio, overnight;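 active = inhibition of at least 50% in the primary cell screen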
Active calls of the source: *; · = no result given; ! = a repeat was not active.

SMILES	MT1-MMP act inh	NRP1-CendR mod	SKN-1 inh	hiPSC survival	MT1-MMP conf
CCN(CC)CC(C)CNC(=O)C1(O)c2ccccc2NC(=O)N1c1ccc(Cl)c(Cl)c1 (stereo not drawn)	-2	9	5	0	·
CC1(C)CC(=O)c2sc(NC(=O)c3ccco3)nc2C1	0	-9	10	-3	·
ClCC1NCC(c2ccccc2Cl)c2c1[nH]c1ccccc21 (stereo not drawn)	37*	-46	11	-2	2
NC(=O)N1c2ccccc2C=Cc2ccccc21	1	1	-2	0	·
NC(=O)c1ccc(NC(=O)COC(=O)C23CC4CC(CC(C4)C2)C3)cc1	-4	-6	-3	0	·
Oc1ccc(N=Nc2cccc(C(F)(F)F)c2)cc1C=Nc1ccc(N2CCOCC2)cc1	45*	9	7	-2	14
CC(C)c1ccc(NC(=O)C2CC(=O)N(C3CCCC3)C2)cc1 (stereo not drawn)	-1	9	-8	0	·
O=C(c1cc2ccccc2o1)N(Cc1nnc(-c2ccccc2Cl)o1)C1CC1	6	5	-2	0	·
CC1C(=O)N(Cc2cn(CC3CCCCC3)nn2)CCS(=O)(=O)N1Cc1ccc(-c2ccc(Cl)cc2)cc1 (stereo not drawn)	40*	-6	1	2	11
CCOC(=O)c1cnc(-n2nc(C)cc2C)nc1Nc1ccc(OC)cc1	12	30*	3	5	·
Cc1ccc(S(=O)(=O)N2CCC(=O)N(C(COCc3cccc(C)c3)C(C)C)CC2)cc1 (stereo not drawn)	-6	24*	5	6	·
COC1=CC(=NCl)C=CC1=NCl	8	54*	18	-1	·
CCOc1ccc(-c2noc(CCC(=O)O)n2)cc1	-2	1	-15	2	·
CCOc1ccccc1NC(=O)CSc1ncnc2c1oc1ccccc12	-2	2	34*	0	·
CN(CCCS(=O)(=O)[O-])c1ccc(/C=C/c2ccc3ccccc3[n+]2C)cc1	40*	15	37*	1	17
COc1ccccc1NC(=O)CCN1C(=O)/C(=C\c2cc(OC)c(OC)c(OC)c2)SC1=S	36*	-2	5	0	20
COc1ccc(/C=C/c2nc3sc4c(c3c(=O)o2)CCC4)cc1	1	130	-3	-2	·
O=C(Nc1ccon1)c1sc2cc(F)ccc2c1Cl	2	-2	10	-4	·
CCOC(=O)C(Cc1cc(C(C)=O)ccc1OCC)C(=O)OCC	3	4	38*	5	·
Nc1ccc(NC(=O)c2ccccc2)c2c1C(=O)c1ccccc1C2=O	38*	11	8	-3	27
CC(C)(C)OC(=O)N1O[C@H]2C[C@@H]1[C@@H]1[C@@H]2N=NN1C12CC3CC(CC(C3)C1)C2	4	2	22	1	·
c1ccc(-c2csc(N3CCSCC3)n2)cc1	0	-8	29	-1	·
COC(=O)c1cc(OC)c(OC)cc1NC(=S)N1CCN(Cc2ccccc2)CC1	-2	1	14	1	·
O=C(Cn1cnc2cc([N+](=O)[O-])ccc2c1=O)NCCc1ccc(F)cc1	4	-1	0	-1	·
COc1ccc(C(CCNCc2ccc(N(C)C)cc2)c2ccccc2)cc1 (stereo not drawn)	-6	2	17	0	·
SMILES	MT1-MMP act inh	NRP1-CendR mod	SKN-1 inh	hiPSC survival	MT1-MMP conf
Cc1cccc(N(CC(=O)NC2CCCC2)C(=O)CS(=O)CC(=O)Nc2ccc3c(c2)OCO3)c1C (stereo not drawn)	2	28*	-8	-1	·
c1cncc(-c2nnc(-c3ccco3)o2)c1	3	-4	7	4	·
O=C1c2ccccc2C(=O)N1CCN1CCCCC1	2	-6	2	-2	·
CCOC(=O)c1ccccc1N1C(=O)CSC1=S	30*	-3	10	0	4
Cc1c(NC(=S)/C=C2\N(C)c3ccccc3C2(C)C)c(=O)n(-c2ccccc2)n1C	33*	-11	12	-1	13
COc1ccc([C@@H]2CC=C(C(=O)O)[C@H](c3cccc(Cl)c3)N2S(=O)(=O)c2ccc(Cl)cc2)cc1	3	2	18	0	·
CC(=O)Cc1nsc(NC(=O)c2cn(-c3ccccc3)nc2-c2ccc(Br)cc2)n1	-10	32*	-1	0	·
O=C(O)c1cccc(N2C(=O)CSC2=S)c1	36*	-4	4	0	8
CC(=O)Nc1c2c3c(cccc3n(C)c1=O)C(=O)c1ccccc1-2	-10	53*	8	2	·
CCOc1ccc(CN2CCN(Cc3[nH]c4ccccc4c3C)CC2CCO)cc1 (stereo not drawn)	0	38*	9	-2	·
O=C(O)c1ccccc1C(=O)Nc1ccc(Nc2ccccc2)cc1	33*	-16	4	3	11
O=C(Nc1cccc(S(=O)(=O)NCc2ccco2)c1)c1cc(-c2ccc(F)cc2)nc2ccccc12	-5	-7	16	3	·
CC1=C/C(=C(/c2cc(C)c(O)c(Br)c2)c2ccccc2S(=O)(=O)O)C=C(Br)C1=O	63*	40*	51*	0	50*
O=[N+]([O-])c1ccccc1OCCCn1cnc2ccccc21	3	10	0	-1	·
CC(=O)/C=C1\N(C)c2ccc(C)cc2C1(C)C	47*	-7	76	-2	27
CCOc1ccccc1NC(=O)C(CC)Sc1nc2ccsc2c(=O)n1CCC(=O)O (stereo not drawn)	0	-38	3	0	·
CCn1c(=O)c(=O)[nH]c2cc(C(=O)NC3CCCc4ccccc43)ccc21 (stereo not drawn)	31*	-12	2	0	34
O=C(NCC(c1cccnc1)N1CCN(c2ccccc2F)CC1)C1CCCCC1 (stereo not drawn)	8	7	19	-1	·
c1ccc2nc(-c3ccc(-n4ccnc4)cc3)ccc2c1	5	-142	66*	0	·
CN1/C(=C\C(=O)c2cncc(Br)c2)C(C)(C)c2ccccc21	31*	-49	65	-1	39
CN(C)c1ccc(N=Cc2cccn2C)cc1	39*	6	14	0	2
CCOc1ccc(N2CC(=O)SC2=S)cc1	37*	-10	13	2	2
O=C(Nn1cnnc1)c1cccc(S(=O)(=O)N2CCOCC2)c1	-2	-2	21	1	·
COc1ccc(-n2c(C)cc(C(=O)CSc3ccc(NC(C)=O)cc3)c2C)cc1	1	42*	-2	1	·
COc1ccc(C(=O)c2cnc(/N=C/N(C)C)s2)cc1	-2	32*	-6	-4	·
CCCCOc1ccc(C(=O)N(Cc2ccccc2)C2CCS(=O)(=O)C2)cc1 (stereo not drawn)	1	10	12	1	·
CCOP(=O)(OCC)c1nc(-c2cccc3ccccc23)oc1NCCc1ccc(OC)cc1	-22	-4	20	-1	·
